Measurements gathered from unrelated publications.
Each line is one published result; the experiments were not run side by side. pIC50: −log10 of the molar value.
Organism: Trypanosoma cruzi
Observed: parasite growth

O=C(N[C@@H](Cc1ccccc1)C(=O)c1ncc(-c2ccccc2)s1)[C@H](Cc1ccccc1)NC(=O)N1CCOCC1
pIC50 (TULAHUEN; intracellular, amastigote): 4.70

O=C(Cn1ccnc1[N+](=O)[O-])NCc1ccccc1
pIC50 (NIH3T3; TULAHUEN; 96 h; intracellular, amastigote): 5.95

Fc1ccccc1-c1nc(N2CCC(c3ccccn3)C2)c2ccccc2n1 (stereo not drawn)
pIC50 (imaging; U2OS; intracellular, amastigote): 5.27

CCCCCCCCCCCCCC#CC(=O)O
pIC50 (rat Myoblast; intracellular, amastigote): 4.10

C=C1CC[C@@H](O)[C@]2(C)CC[C@H]3C(=C)C(=O)O[C@@H]3[C@@H]12
pIC50 (72 h; epimastigote): < 4.30

O=C(N[C@@H](Cc1ccccc1)C(=O)c1noc(-c2ccccc2)n1)[C@H](Cc1ccccc1)NC(=O)N1CCOCC1
pIC50 (TULAHUEN; intracellular, amastigote): 4.56

CCCCCCCCCCCCCC#CC(=O)O
IC50 (rat Myoblast; TULAHUEN; intracellular, amastigote): 20.2 µg/mL

C[Si](C)(C)c1cc(C(=O)[C@H](Cc2ccccc2)NC(=O)[C@H](Cc2ccccc2)NC(=O)N2CCOCC2)no1 (single isomer, unassigned)
pIC50 (TULAHUEN; intracellular, amastigote): < 4.19

COc1ccc(Nc2nc(-c3cccnc3)nc3ccccc23)cc1
pIC50 (imaging; U2OS; intracellular, amastigote): 5.20

O=C(Nc1ccc2c(c1)B(O)OC2)Nc1ccc(F)c(C(F)(F)F)c1
pIC50 (TULAHUEN; intracellular, amastigote): 5.18

CC1CS(=O)(=O)CCN1/N=C/c1ccc([N+](=O)[O-])o1 (stereo not drawn)
pIC50 (epimastigote): 5.62

c1ccc(CN2CCN(c3nc(-c4ccccn4)nc4ccccc34)CC2)cc1
pIC50 (imaging; U2OS; intracellular, amastigote): 5.52

O=C(N[C@@H](Cc1ccccc1)C(=O)c1ncc(-c2ccccc2)o1)[C@H](Cc1ccccc1)NC(=O)N1CCOCC1
pIC50 (TULAHUEN; intracellular, amastigote): 4.54

O=C(Nc1ccnc(C(F)(F)F)c1)Nc1cccc2c1OC(F)(F)O2
pIC50 (TULAHUEN; intracellular, amastigote): 5.54

COc1ccc(Nc2nc(-c3ccc(C)cc3)nc3ccccc23)cc1
pIC50 (imaging; U2OS; intracellular, amastigote): 5.51
